APJ ag – agonists of human apelin receptor APJ, primary screen, CHO-K1 cells, PathHunter beta-arrestin, luminescence | 0% DMSO wells, 100% apelin | activation, % at 20 µM | 0.11% of 330,000 active | AID 2520, 2010;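 active = activation more than six SD over the plate average, tested at 20 µM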;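 note: 0% = DMSO alone and 100% = apelin-13 at 10 nM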
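Incubation: overnight seeding, 90 min compound at 25 °C, 1 h detection; test system: PathHunter CHO-K1 APJ (AGTRL-1) beta-arrestin reporter cells; amount: 1000 cells/well; doses: one dose, 20 µM compound, 1% DMSO; measured by: beta-gal luminescence; measure: agonist-driven arrestin binding to APJ; benchmarks: negative DMSO alone, positive Apelin-13 at 10 nM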
EBI2 antag – EBI2 receptor antagonists, beta-arrestin recruitment, primary screen, cell-based, luminescence, 7a,25-OHC stimulation, uHTS. 0.81% of 360,000 active. 7a,25-OHC stimulated. G-protein coupled receptor 183 (Homo sapiens), P32249. inhibition, % at 5 µM; in the data active = inhibition above about 38%;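 note: enzyme fragment complementation signal reports receptor beta-arrestin coupling in cells; 0% = agonist plus DMSO wells and 100% = wells without agonist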
Target sequence (P32249 whole entry, looked up, the tested form may be a part): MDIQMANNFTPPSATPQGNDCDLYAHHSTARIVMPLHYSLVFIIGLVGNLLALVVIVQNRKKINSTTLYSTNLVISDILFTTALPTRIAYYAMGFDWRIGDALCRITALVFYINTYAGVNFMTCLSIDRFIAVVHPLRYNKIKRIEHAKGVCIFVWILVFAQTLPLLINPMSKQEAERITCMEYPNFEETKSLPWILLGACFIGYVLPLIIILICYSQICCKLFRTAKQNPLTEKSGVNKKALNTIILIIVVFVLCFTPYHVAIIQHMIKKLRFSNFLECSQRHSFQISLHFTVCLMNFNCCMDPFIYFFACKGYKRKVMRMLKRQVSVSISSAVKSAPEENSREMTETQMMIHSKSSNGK
CCR6 antagonist – CCR6 receptor antagonists, primary screen, cell-based, CHO-K1, luminescence, beta-arrestin, uHTS; C-C chemokine receptor type 6 (Homo sapiens), P51684; CHO-K1 CCR6 PathHunter beta-arrestin, CCL20-stimulated; inhibition, % at 20 µM; 0.49% of 340,000 active;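 active = compounds whose inhibition of the agonist-driven luminescence signal at 20 µM reaches about 50%, limit read from the data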;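 note: cells stimulated with CCL20 at 14 nM final; plate controls were DMSO with CCL20 for no effect and DMSO without agonist for full effect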
APJ antag – antagonists of human apelin receptor APJ, primary screen, CHO-K1 cells, beta-arrestin complementation, luminescence; P35414; inhibition, % at 20 µM; 0.32% of 330,000 active; AID 2521, 2010;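 active = inhibition above about 40% at 20 µM, limit read from the data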;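 note: cells challenged with 10 nM apelin-13 agonist together with compound; plate controls were apelin-13 plus DMSO wells for no effect and DMSO wells lacking apelin-13 for full effect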
CXCR6 inh – CXCR6 receptor inhibitors, primary screen, cell-based, beta-arrestin, luminescence, CHO-K1 PathHunter, 1536-well. C-X-C chemokine receptor type 6 (Homo sapiens), O00574. inhibition, % at 20 µM. 0.36% of 360,000 active. AID 602244, 2012; in the data active = inhibition above about 34%, passing the limit was not always enough;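 note: antagonist mode with CXCL16 agonist at 10 nM final; 0% = 10 nM CXCL16 with DMSO and 100% = unstimulated wells without agonist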
Target sequence (O00574 whole entry, looked up): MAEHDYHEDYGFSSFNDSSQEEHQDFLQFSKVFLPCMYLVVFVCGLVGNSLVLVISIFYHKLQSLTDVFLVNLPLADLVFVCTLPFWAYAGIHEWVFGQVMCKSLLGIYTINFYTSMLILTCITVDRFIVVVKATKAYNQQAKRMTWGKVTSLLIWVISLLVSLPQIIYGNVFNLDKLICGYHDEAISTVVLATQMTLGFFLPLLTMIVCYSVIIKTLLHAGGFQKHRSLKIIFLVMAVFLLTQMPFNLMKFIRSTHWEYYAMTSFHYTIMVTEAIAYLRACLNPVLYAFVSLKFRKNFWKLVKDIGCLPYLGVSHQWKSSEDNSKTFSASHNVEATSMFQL
EBI2 antag conf – EBI2 antagonist hit retest, beta-arrestin, confirmation, cell-based, single concentration, luminescence, 7a,25-OHC stimulation. shares compounds with EBI2 antag. 7a,25-OHC antagonism. 29% of 2,400 active. inhibition, % at 5 µM;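 active = inhibition of at least 50%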
EBI2 agonist – EBI2 agonist activity of antagonist hits, confirmation, counter-screen for EBI2 antagonist project, cell-based, single concentration, agonist mode, luminescence; shares compounds with EBI2 antag; EBI2-expressing cells, 60 min; 0% vehicle, 100% 7α,25-dihydroxycholesterol control; activation, % at 5 µM; 2,400 tested, under 10 active;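 active = activation of at least 50%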
bGal cs – E. coli beta-galactosidase enzyme inhibition, confirmation, counter-screen for EBI2 antagonist project, biochemical, luminescence, single concentration; inhibition, % at 5 µM; shares compounds with EBI2 antag; purified beta-galactosidase, luminescent Galacton Star, 15 min; AID 652176, 2013; 1% of 2,400 active;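 active = replicate-average signal at least 3 plate SD below neutral wells, shown as high inhibition, flagging enzyme-inhibiting false positives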;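 note: 0% = DMSO wells with enzyme and 100% = wells lacking enzyme; higher means stronger loss of beta-gal luminescence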
An asterisk follows results filed as active; . = no result shown. Shown are actives, neighbours in structure and some others; about 1.5% of the full set was active somewhere.

SMILES	APJ ag	EBI2 antag	CCR6 antagonist	APJ antag	CXCR6 inh	EBI2 antag conf	EBI2 agonist	bGal cs
Cc1ccc(Cl)cc1-c1cc(C(=O)Nc2ccc(F)cc2)[nH]n1	.	4.2	.	.	-18.8	.	.	.
CCC(C)(C)C1CCC2(CC1)NC(=O)N(CC(=O)Nc1nc(-c3ccc(C)cc3)cs1)C2=O (stereo not given)	-0.6	42.9*	22.5	9.2	1.1	12.9	1.7	4.5
Cc1ccc(CN2CC(C(=O)Nc3ccc(S(=O)(=O)N4CCCCC4)cc3)CC2=O)cc1 (stereo not given)	-0.9	50.0*	18.2	-6.7	-10.0	27.9	-1.4	-12.3
COc1cc(OC)cc(-c2c(Sc3ccccc3)c3cc(-c4cnc(OC)nc4)ccc3n2C)c1	.	65.1*	.	.	2.9	9.8	-1.3	-5.8
O=C(Nc1ccc2c(c1)OCO2)N1CCN(c2ccccc2)CC1	0.7	7.5	14.4	-6.2	4.5	.	.	.
Cc1ccc(N2CC(C(=O)Nc3ccc(S(=O)(=O)N4CCCC4)cc3)CC2=O)cc1 (stereo not given)	3.7	55.2*	8.9	10.7	-3.3	30.0	0.5	0.3
C#CCOc1c(Cl)cc(/C=C2/C(=O)ON=C2C)cc1OC	-2.7	-2.8	5.8	-0.7	-2.1	.	.	.
CCOc1cc(CNc2ccccc2)cc(Br)c1OCc1ccc(F)cc1	-1.4	48.6*	17.4	-6.7	10.9	13.9	0.3	3.4
CC1CCCN(c2ccc(C(=O)Nc3ccc4c(c3)OCO4)cc2[N+](=O)[O-])C1 (stereo not given)	-1.0	45.9*	32.4	18.7	14.9	33.9	0.8	7.6
CN(CC(=O)Nc1ccc(Cl)c(C(F)(F)F)c1)C(=O)C1CCN(C(=O)c2ccc(Cl)cc2)CC1	.	55.6*	-2.1	.	-13.2	39.4	-0.9	-20.3
Cc1cc(C)cc(N(CC(=O)NC2CCCC2)S(=O)(=O)c2c(C)[nH]c(=O)[nH]c2=O)c1	-4.6	-3.4	6.2	6.8	3.9	.	.	.
O=C1CC(C(=O)N2CCN(S(=O)(=O)c3cccc(F)c3)CC2)CN1Cc1ccccc1Cl (stereo not given)	-2.7	61.7*	-4.6	15.5	1.4	32.8	-1.8	-6.7
COc1ccc(NC(=O)C[C@H]2C(=O)N(Cc3ccccc3)C[C@@H]2CSC)cc1	.	-12.0	.	.	-2.2	.	.	.
CCOC(=O)N1CCN(C(=O)CNC2CCCCCCC2)CC1	-4.5	45.1*	13.2	8.8	2.7	10.6	0.5	4.3
CCN1C(=O)c2ccc(C(=O)Nc3ccc4c(c3)OCO4)cc2C1=O	-4.2	49.2*	8.6	6.2	1.2	18.7	1.0	-14.7
CCOc1ccc(-c2nc(N)ncc2Oc2cccc(OC)c2)c(O)c1	-1.3	47.1*	-2.6	1.1	1.5	38.1	2.3	3.7
CC(=O)CSc1nc2ccc(Nc3nc(N4CCOCC4)nc(N4CCOCC4)n3)cc2s1	0.0	44.1*	-0.8	-11.5	-0.9	21.9	-0.9	-14.4
CN(C(=O)c1cccc(Nc2ccc(-c3ccc4c(c3)OCCO4)nn2)c1)C1CCCCC1	4.3	41.9*	-0.1	-17.3	-0.6	26.1	1.8	12.4
O=C(/C=C/c1ccccc1)N1CCN(S(=O)(=O)c2ccc(F)cc2)CC1	-0.9	78.7*	6.3	4.7	4.4	68.3*	0.0	6.3
O=C(/C=C/c1cccc(Cl)c1)Nc1ncccn1	-2.5	-4.5	-1.7	16.5	-4.5	.	.	.
O=C(c1ccc2ccccc2c1)N1CCN(c2ccc([N+](=O)[O-])c(N3CCOCC3)c2)CC1	-2.9	47.2*	6.6	-13.9	-2.9	33.9	0.2	6.8
CC(C)(C)c1cc(CCC(=O)NNC(=O)c2ccco2)cc(C(C)(C)C)c1O	2.7	7.0	0.8	-3.0	-5.8	.	.	.
COc1cccc(N2CCN(C(=O)c3cc4c(s3)-c3ccccc3OC4)CC2)c1	-0.4	42.4	-0.4	9.3	5.9	.	.	.
Clc1ccc(C(c2cccs2)N2CCNCC2)cc1 (stereo not given)	.	-4.0	.	.	5.9	.	.	.
CCc1ccc(C2CC(c3ccc(Cl)cc3)=NNC2=O)cc1 (stereo not given)	-1.5	61.4*	-6.7	15.1	-25.7	47.6	0.8	0.5
SMILES	APJ ag	EBI2 antag	CCR6 antagonist	APJ antag	CXCR6 inh	EBI2 antag conf	EBI2 agonist	bGal cs
CC(C)[C@H](NC(=O)OC(C)(C)C)c1cc(C(=O)N2CCOCC2)c(N)s1	.	-5.2	.	.	.	.	.	.
COc1ccc(S(=O)(=O)N(C)C[C@H]2OCc3cnnn3CCCC(=O)N([C@@H](C)CO)C[C@H]2C)cc1	.	41.1	.	.	-3.0	.	.	.
O=C1NC[C@@H](CCCCN2CCN(Cc3ccccc3)C(=O)C2=O)N(CCC2CCCCC2)C1=O	.	-3.6	.	.	-0.3	.	.	.
COc1ccc(-c2cnc3c(NC(C)=O)cc(-c4ccc(C(=O)N5CCOCC5)cc4)cn23)cc1OC	.	-14.3	.	.	-1.4	.	.	.
O=[N+]([O-])c1ccc(NC(=S)NCCc2ccccc2)cc1	-3.1	11.0	23.5	17.7	8.2	.	.	.
C[C@H](NC(=O)[C@@H]1CCCN1C(=O)[C@@H]1CCCN1)c1ccccc1	.	-9.1	.	.	-7.2	.	.	.
Cc1ccc(Nc2c(-c3ccccc3O)nc3cnccn23)cc1	-3.0	57.4*	5.5	-13.3	3.1	31.9	2.0	7.7
Cc1ccc(S(=O)(=O)N2CCN(C(=O)c3cc4c(s3)CCCC4)CC2)c(C)c1	-2.9	67.7*	19.8	11.2	5.5	34.1	-0.8	-10.9
COc1ccc(NC(=O)c2cc(C3CCCCN3S(=O)(=O)c3cccs3)on2)c(C)c1 (stereo not given)	.	4.0	.	.	-4.1	.	.	.
COc1ccc(N2CCN(c3cc(C(=O)Nc4cc(OC)c(OC)c(OC)c4)ncn3)CC2)cc1OC	.	-1.7	.	.	-1.7	.	.	.
O=C(C[C@H]1CC[C@@H](NS(=O)(=O)c2ccccc2)[C@@H](CO)O1)NCc1ccc(Cl)c(Cl)c1	.	-2.2	.	.	.	.	.	.
COc1cc(CN2C[C@@H](CO)O[C@@H](n3cnc4c(NC(C)C)ncnc43)C2)cc(OC)c1OC	.	-1.4	.	.	-4.2	.	.	.
CN(CCOc1ccc(Cl)cc1)C(=O)C1CCN(C(=O)c2ccc(Cl)cc2)CC1	4.4	73.6*	18.8	7.7	9.3	40.2	0.2	3.7
